By IC50 is commonly meant the point on the concentration scale where inhibition reaches its midpoint.

From ChEMBL document CHEMBL3124854, “Synthesis and evaluation of antiproliferative activity of a novel series of hydroxychavicol analogs” (Eur J Med Chem, 2014) come the findings set out here.

One test concerns HeLa. The test is described as follows: Cytotoxicity against human HeLa cells assessed as growth inhibition after 48 hrs by MTT assay. The test is classed as functional, cell-based. Put shortly:
(§1)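 MTT proliferation assay: 2 × 10³ cells per well seeded, 24 h incubation, then treated with analogs dissolved in DMSO and diluted in medium at […] for 48 h. Medium then replaced with fresh medium carrying MTT (5 mg/mL stock in PBS). IC50 taken as concentration inhibiting proliferation of 50% cells; SD between batches.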
(In general: Tetrazolium dyes change colour on reduction, which living cells bring about.)

In the next test the test system is PC-3. The test is described as follows: Cytotoxicity against human PC3 cells assessed as growth inhibition after 48 hrs by MTT assay. The test is classed as functional, cell-based. The settings on record: PC-3, 48 h. Put shortly: as §1

Regarding `CC(=O)OC/C=C/c1ccc(OCc2ccccc2)c(OC(C)=O)c1`, the IC50 came out at 42 µM with HeLa and 38 µM with PC-3.

Consider `C=CCc1ccc(O)c(O)c1` [HYDROXYCHAVICOL], for which the results for the IC50 in the test on HeLa and in the test on PC-3 were 83 µM and 55 µM, respectively. As for `C=CCOc1ccc(CC(COC(C)=O)OC(C)=O)cc1OC` (stereo not given), the IC50 in the test on HeLa came to 96 µM. `CC(=O)OC/C=C/c1ccc(OCc2ccccc2)c(O)c1`: the IC50 in the test with HeLa worked out at 13 µM; in the test on PC-3, 3.5 µM. On the same counts, the results for `CCC(OC(C)=O)c1ccc(OC(C)=O)c(OC(C)=O)c1` (stereo not given) are 53 µM and 42 µM. On the same counts, the results for `CCC(OC(C)=O)c1ccc(O)c(OC(C)=O)c1` (stereo not given) are 40 µM and 48 µM. On to `COc1cc(CC(COC(C)=O)OC(C)=O)ccc1O` (stereo not given), for which the IC50 in the test with HeLa stood at 60 µM. Consider `CC(=O)OCCCc1ccc(O)c(O)c1`, for which the IC50 amounted to 22 µM with HeLa and 83 µM in the test with PC-3. As for `C=CC(O)c1ccc(OCc2ccccc2)c(O)c1` (stereo not given), in the test with HeLa, the IC50 came to 76 µM.
